Assay results reported in ChEMBL document CHEMBL1126302, “Dispiro-1,2,4,5-tetraoxanes: a new class of antimalarial peroxides” (J Med Chem, 1992).
The source made the active and inactive calls.

Legend:
[1] = Resistance index is defined as the ratio of IC50 of Plasmodium falciparum(W-2) clone to IC50 of Plasmodium falciparum(D6) clone; assay type: functional
How it was run: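 Ratio of IC50 W-2 to IC50 D-6 for P. falciparum. […] Activity is read as inhibition of tritiated hypoxanthine uptake.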

Mus musculus [2] = assay: Mean survival time of the treated mice (Mus musculus) beyond that of the control animals against Plasmodium berghei at dose 20(mg/kg); Experiment II; assay type: functional
Plasmodium falciparum [3] = assay: […] antimalarial activity against Plasmodium falciparum W-2; assay type: functional, organism-based
Plasmodium falciparum [4] = assay: […] antimalarial activity against Plasmodium falciparum D6; assay type: functional, organism-based
Mus musculus [5] = assay: Mean survival time of the treated mice (Mus musculus) beyond that of the control animals against Plasmodium berghei at dose 20(mg/kg); Experiment I; assay type: functional
Mus musculus [6] = assay: Mean survival time of the treated mice (Mus musculus) beyond that of the control animals against Plasmodium berghei at dose 160 (mg/kg); Experiment II; assay type: functional
Mus musculus [7] = assay: Mean survival time of the treated mice (Mus musculus) beyond that of the control animals against Plasmodium berghei at dose 160 (mg/kg); Experiment I; assay type: functional
Mus musculus [8] = assay: Mean survival time of the treated mice (Mus musculus) beyond that of the control animals against Plasmodium berghei at dose 40(mg/kg); Experiment I; assay type: functional
Mus musculus [9] = assay: Mean survival time of the treated mice (Mus musculus) beyond that of the control animals against Plasmodium berghei at dose 640(mg/kg); Experiment II; Survival beyond 60 days is considered curative (C); assay type: functional
Mus musculus [10] = assay: Mean survival time of the treated mice (Mus musculus) beyond that of the control animals against Plasmodium berghei at dose 80(mg/kg); Experiment II; assay type: functional
Mus musculus [11] = assay: Mean survival time of the treated mice (Mus musculus) beyond that of the control animals against Plasmodium berghei at dose 320(mg/kg); Survival beyond 60 days is considered curative; Experiment II; active(A); assay type: functional
Mus musculus [12] = assay: Mean survival time of the treated mice (Mus musculus) beyond that of the control animals against Plasmodium berghei at dose 320(mg/kg); Experiment I; assay type: functional
Mus musculus [13] = assay: Mean survival time of the treated mice (Mus musculus) beyond that of the control animals against Plasmodium berghei at dose 40(mg/kg); Experiment II; assay type: functional
Mus musculus [14] = assay: Mean survival time of the treated mice (Mus musculus) beyond that of the control animals against Plasmodium berghei at dose 640(mg/kg); Experiment I; not active; assay type: functional
Mus musculus [15] = assay: Mean survival time of the treated mice (Mus musculus) beyond that of the control animals against Plasmodium berghei at dose 80(mg/kg); Experiment I; assay type: functional
Mus musculus [16] = assay: Mean survival time of the treated mice (Mus musculus) beyond that of the control animals against Plasmodium berghei at dose 320(mg/kg); Survival beyond 60 days is considered curative; Experiment II; Survival beyond 60 days is considered curative (C); assay type: functional
Plasmodium berghei = assay: […] antimalarial activity against drug-resistant Plasmodium berghei KBG173; assay type: functional
Mus musculus [17] = assay: Mean survival time of the treated mice (Mus musculus) beyond that of the control animals against Plasmodium berghei at dose 160 (mg/kg); Experiment II; active (A); assay type: functional
Mus musculus [18] = assay: Mean survival time of the treated mice (Mus musculus) beyond that of the control animals against Plasmodium berghei at dose 640(mg/kg); Experiment I; assay type: functional
Mus musculus [19] = assay: Mean survival time of the treated mice (Mus musculus) beyond that of the control animals against Plasmodium berghei at dose 640(mg/kg); Experiment II; Survival beyond 60 days is considered curative (C).; assay type: functional
Mus musculus [20] = assay: Mean survival time of the treated mice (Mus musculus) beyond that of the control animals against Plasmodium berghei at dose 320(mg/kg); Survival beyond 60 days is considered curative; Experiment I; assay type: functional
Mus musculus [21] = assay: Mean survival time of the treated mice (Mus musculus) beyond that of the control animals against Plasmodium berghei at dose 640(mg/kg); Survival beyond 60 days is considered curative; assay type: functional
Mus musculus [22] = assay: Mean survival time of the treated mice (Mus musculus) beyond that of the control animals against Plasmodium berghei at dose 20(mg/kg); assay type: functional
Mus musculus [23] = assay: Mean survival time of the treated mice (Mus musculus) beyond that of the control animals against Plasmodium berghei at dose 40(mg/kg); assay type: functional
Mus musculus [24] = assay: Mean survival time of the treated mice (Mus musculus) beyond that of the control animals against Plasmodium berghei at dose 160 mg/kg); assay type: functional
Mus musculus [25] = assay: Mean survival time of the treated mice (Mus musculus) beyond that of the control animals against Plasmodium berghei at dose 320(mg/kg); assay type: functional
Mus musculus [26] = assay: Mean survival time of the treated mice (Mus musculus) beyond that of the control animals against Plasmodium berghei at dose 80(mg/kg); assay type: functional

Row | SMILES | Resistance index [1] | T-C (Mus musculus [2]) [days] | IC50 (Plasmodium falciparum [3]) [nM] | IC50 (Plasmodium falciparum [4]) [nM] | T-C (Mus musculus [5]) [days] | T-C (Mus musculus [6]) [days] | T-C (Mus musculus [7]) [days] | T-C (Mus musculus [8]) [days] | T-C (Mus musculus [9]) [days] | T-C (Mus musculus [10]) [days] | T-C (Mus musculus [11]) [days] | T-C (Mus musculus [12]) [days] | T-C (Mus musculus [13]) [days] | T-C (Mus musculus [14]) | T-C (Mus musculus [15]) [days] | ED50 (Plasmodium berghei) [mg/kg] | other results
1 | CC1CCC2(CC1)OOC1(CCC(C)CC1)OO2 (stereo unspecified) | 7.1 | 0.3 | 58 | 8.2 | 0.1 | 3.2 | 2.4 | 0.4 | 1 | 2 | 13 | 1.9 | 0.5 | 1 days | 0.1 |  | 
2 | C[C@@H]1CCCCC12OOC1(CCCC[C@@H]1C)OO2 (stereo partly specified) [WR-148999] | 0.49 | 0.7 | 3.4 | 6.9 | 0.2 |  | 9.6 | 1.8 | 5 | 5 |  | 1 | 1.2 |  | 1.6 | 382 | T-C (Mus musculus [16]): 3 days; T-C (Mus musculus [17]): 12 days; T-C (Mus musculus [18]): 3 days
3 | CC1CC(C)CC2(C1)OOC1(CC(C)CC(C)C1)OO2 (stereo unspecified) | 0.26 | 0.6 | 13 | 50 | 1.5 | 5.8 | 5.5 | 1.3 |  | 3.8 | 7.4 |  | 1 | inactive | 2.4 |  | T-C (Mus musculus [19]): 2 days; T-C (Mus musculus [20]): 1 days
4 | C[C@@H]1CC[C@H]2[C@@H](C)C(=O)O[C@@H]3O[C@@]4(C)CC[C@@H]1[C@]32OO4 [ARTEMISININ] | 0.47 |  | 2.2 | 4.7 |  |  |  |  |  |  |  |  |  |  |  | 607 | T-C (Mus musculus [21]): 2 days; T-C (Mus musculus [22]): 1.5 days; T-C (Mus musculus [23]): 1.7 days; T-C (Mus musculus [24]): 3.9 days; T-C (Mus musculus [25]): 5.1 days; T-C (Mus musculus [26]): 2.3 days
